# Legend:
# Histamine H2 receptor [1] = target: Histamine H2 receptor (Cavia porcellus, UniProt P47747); experiment: Agonist activity at histamine H2 receptor in guinea pig spontaneously beating right atrium assessed as positive chronotropic activity; type: functional, tissue-based, Cardiac atrium
# [2] = target: Histamine H1 receptor (Homo sapiens) (UniProt P35367); experiment: Antagonist activity at histamine H1 receptor in human U373 MG cells assessed as inhibition of histamine-induced intracellular calcium level preincubated for 15 mins prior to histamine challenge; type: functional, cell-based; details: U-373MG ATCC
# In short: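 U373-MG human cells expressing H1R, calcium assay. […] KB was derived from IC50 by the Cheng-Prusoff equation. Values are the mean of two experiments.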
# [3] = target: Histamine H2 receptor (Cavia porcellus) (UniProt P47747); experiment: Agonist activity at histamine H2 receptor in guinea pig spontaneously beating right atrium assessed as positive chronotropic activity relative to histamine; type: functional, tissue-based; details: Cardiac atrium
# Histamine H1 receptor = Histamine H1 receptor (Cavia porcellus, UniProt P31389); experiment: Antagonist activity at histamine H1 receptor in guinea pig ileum assessed as inhibition of histamine-induced […]; type: functional, tissue-based; details: for Kb: read-out: pA2 (converted)
# [4] = target: Histamine H1 receptor (Cavia porcellus) (UniProt P31389); experiment: Antagonist activity at histamine H1 receptor in guinea pig ileum assessed as […]
# [5] = target: Histamine H1 receptor (Homo sapiens) (UniProt P35367); experiment: Activity at human recombinant histamine H1 receptor expressed in Sf9 cells coexpressing RGS4 by steady-state GTPase activity assay relative to histamine
# In short: (§1)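 Membranes from Sf9 insect cells expressing the receptor construct named in each line: hH1R with RGS4, hH2R-GsR or gpH2R-GsR fusion, hH3R with GRi, Gβ1γ2 and RGS4, or hH4R-RGS19 fusion with GRi2 and Gβ1γ2. […] Values are mean ± SEM.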
# Histamine H2 receptor [6] = target: Histamine H2 receptor (Homo sapiens, UniProt P25021); experiment: Activity at human recombinant histamine H2 receptor-Gsalpha fusion protein expressed in Sf9 cells by steady-state GTPase activity assay relative to histamine; in short: as §1
# Histamine H3 receptor = Histamine H3 receptor (Homo sapiens, UniProt Q9Y5N1); experiment: Activity at human recombinant histamine H3 receptor expressed in Sf9 cells coexpressing Galphai2, G-beta-1-gamma-2 and RGS4 by steady-state GTPase activity assay relative to histamine; in short: as §1
# [7] = target: Histamine H2 receptor (Cavia porcellus) (UniProt P47747); experiment: Activity at guinea pig recombinant histamine H2 receptor-Gsalpha fusion protein expressed in Sf9 cells by steady-state GTPase activity assay relative to histamine; in short: as §1
# Histamine H3 receptor, sequence (Q9Y5N1 whole entry, the tested form may be a part): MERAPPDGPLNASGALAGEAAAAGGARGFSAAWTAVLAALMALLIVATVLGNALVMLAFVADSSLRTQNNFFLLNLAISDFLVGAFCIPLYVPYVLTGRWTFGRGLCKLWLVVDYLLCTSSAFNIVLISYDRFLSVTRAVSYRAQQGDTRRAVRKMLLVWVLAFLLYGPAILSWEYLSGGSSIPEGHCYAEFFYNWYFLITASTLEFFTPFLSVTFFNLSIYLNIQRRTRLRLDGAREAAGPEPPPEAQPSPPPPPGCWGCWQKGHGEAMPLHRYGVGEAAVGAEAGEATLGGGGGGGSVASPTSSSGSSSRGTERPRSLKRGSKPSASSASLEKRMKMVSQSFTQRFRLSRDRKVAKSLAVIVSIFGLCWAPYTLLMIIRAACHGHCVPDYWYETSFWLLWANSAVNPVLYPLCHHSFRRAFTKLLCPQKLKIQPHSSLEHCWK
# Histamine H1 receptor (Homo sapiens), sequence (P35367 whole entry, the tested form may be a part): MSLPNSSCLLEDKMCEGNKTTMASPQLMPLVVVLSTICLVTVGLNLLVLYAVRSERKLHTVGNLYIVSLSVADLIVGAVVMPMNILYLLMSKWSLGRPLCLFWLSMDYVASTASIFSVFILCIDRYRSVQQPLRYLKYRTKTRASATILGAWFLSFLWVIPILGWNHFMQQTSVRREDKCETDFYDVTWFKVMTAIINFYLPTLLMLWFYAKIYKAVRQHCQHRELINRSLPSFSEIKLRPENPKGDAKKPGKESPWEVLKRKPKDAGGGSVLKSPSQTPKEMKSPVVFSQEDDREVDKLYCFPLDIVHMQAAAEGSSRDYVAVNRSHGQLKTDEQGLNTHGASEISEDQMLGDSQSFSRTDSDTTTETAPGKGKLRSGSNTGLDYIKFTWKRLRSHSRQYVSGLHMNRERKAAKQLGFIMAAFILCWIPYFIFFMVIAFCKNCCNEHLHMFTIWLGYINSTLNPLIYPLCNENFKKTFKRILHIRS
# Histamine H2 receptor (Homo sapiens, UniProt P25021), sequence (P25021 whole entry, the tested form may be a part): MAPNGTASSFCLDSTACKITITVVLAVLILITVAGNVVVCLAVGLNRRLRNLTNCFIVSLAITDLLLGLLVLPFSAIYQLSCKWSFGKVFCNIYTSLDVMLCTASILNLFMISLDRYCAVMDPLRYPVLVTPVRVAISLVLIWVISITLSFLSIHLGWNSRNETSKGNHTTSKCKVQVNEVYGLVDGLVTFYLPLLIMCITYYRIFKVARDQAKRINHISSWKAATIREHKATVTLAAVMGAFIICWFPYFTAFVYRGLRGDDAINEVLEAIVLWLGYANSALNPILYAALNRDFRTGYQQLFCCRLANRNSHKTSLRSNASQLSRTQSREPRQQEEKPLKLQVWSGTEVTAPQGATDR
# Histamine H2 receptor (Cavia porcellus, UniProt P47747), sequence (P47747 whole entry): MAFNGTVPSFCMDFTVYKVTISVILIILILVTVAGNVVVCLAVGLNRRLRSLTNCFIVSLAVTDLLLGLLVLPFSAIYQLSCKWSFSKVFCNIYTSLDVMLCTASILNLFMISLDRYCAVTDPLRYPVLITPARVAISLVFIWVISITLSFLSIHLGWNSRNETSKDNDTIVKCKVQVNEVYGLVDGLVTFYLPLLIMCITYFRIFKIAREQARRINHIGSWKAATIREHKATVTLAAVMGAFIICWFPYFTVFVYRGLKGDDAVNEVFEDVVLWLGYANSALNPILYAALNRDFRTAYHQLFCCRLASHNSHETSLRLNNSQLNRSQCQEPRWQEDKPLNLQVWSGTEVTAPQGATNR
# Histamine H2 receptor (Cavia porcellus), sequence (P47747 whole entry, the tested form may be a part): as the sequence (P47747 whole entry) above
# Histamine H1 receptor, sequence (P31389 whole entry): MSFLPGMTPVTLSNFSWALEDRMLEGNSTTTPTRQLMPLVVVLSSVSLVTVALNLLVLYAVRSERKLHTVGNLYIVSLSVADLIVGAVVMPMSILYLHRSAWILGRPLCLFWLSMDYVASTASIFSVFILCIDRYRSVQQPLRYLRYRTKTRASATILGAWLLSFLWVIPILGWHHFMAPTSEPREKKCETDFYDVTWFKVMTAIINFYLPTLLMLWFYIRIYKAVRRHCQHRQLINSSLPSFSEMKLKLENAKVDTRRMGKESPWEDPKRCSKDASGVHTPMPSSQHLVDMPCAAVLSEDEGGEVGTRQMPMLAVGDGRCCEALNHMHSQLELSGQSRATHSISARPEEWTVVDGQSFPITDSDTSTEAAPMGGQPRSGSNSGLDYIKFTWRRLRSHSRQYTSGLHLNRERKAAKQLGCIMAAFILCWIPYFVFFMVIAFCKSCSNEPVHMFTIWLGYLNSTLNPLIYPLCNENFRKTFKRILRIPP
# Histamine H1 receptor (Cavia porcellus), sequence (P31389 whole entry): as above
SMILES,EC50 (Histamine H2 receptor [1]) [nM],Kb [2] [nM],Activity [3] [%],Emax [3] [%],Kb (Histamine H1 receptor) [nM],also measured
N=C(NCCCc1c[nH]cn1)NC(=O)CCCc1ccccc1,56.2,7100,1780,94,1820,–
CC(CC(=O)NC(N)=NCCCc1cnc[nH]1)c1nccs1 (stereo not drawn),38.9,–,–,–,–,–
NC(=NCCCc1cnc[nH]1)NC(=O)C1CCCCC1,47.9,–,–,–,5130,–
CC(C(=O)NC(N)=NCCCc1cnc[nH]1)c1ccccc1 (stereo not drawn),3630,–,–,–,> 10000,–
N=C(NCCCc1c[nH]cn1)NC(=O)CCc1ccccc1,166,9200,607,97,2140,–
N=C(NCCCc1c[nH]cn1)NC(=O)CCC1CCCCC1,–,1600,1610,98,–,–
N=C(NCCCc1c[nH]cn1)NC(=O)c1ccccc1,1170,15800,86,89,–,pA2 (Histamine H1 receptor): > 5
CC(CC(=O)NC(=N)NCCCc1c[nH]cn1)c1ccccn1 (stereo not drawn),38,7400,2610,98,–,–
N=C(NCCCc1c[nH]cn1)NC(=O)CC(c1ccccc1)c1ccc(F)cc1 (stereo not drawn),55,–,1830,95,–,pD'2 [4]: 5.39
N=C(NCCc1c[nH]cn1)NC(=O)CC(c1ccccc1)c1ccccc1,646,8700,154,64,9770,pD'2 [4]: 4.55
N=C(NCCCc1c[nH]cn1)NC(=O)CC(c1ccccc1)c1ccccn1 (stereo not drawn),51.3,4900,1960,97,11200,–
NC(=NCCC(c1ccc(F)cc1)c1ccccn1)NCCCc1cnc[nH]1 (stereo not drawn) [ARPROMIDINE],9.77,–,–,–,–,–
Cc1[nH]cnc1CSCC(=O)NC(=N)NCCCc1c[nH]cn1,–,8500,3200,101,–,–
CC(CC(=O)NC(N)=NCCCc1cnc[nH]1)C1CCCCC1 (stereo not drawn),67.6,–,–,–,2190,–
CC(C(=O)NC(=N)NCCCc1c[nH]cn1)c1ccccc1 (stereo not drawn),–,8800,28,88,–,–
N=C(NCCCc1c[nH]cn1)NC(=O)CC(c1ccc(Br)cc1)c1ccc(Br)cc1,–,–,130,60,–,–
N=C(NCCCc1c[nH]cn1)NC(=O)Cc1ccccc1,–,2800,546,97,–,–
Cc1[nH]cnc1CSCCNC(=N)NCCCc1c[nH]cn1 [IMPROMIDINE],20,–,5000,100,3390,–
NC(=NCCCc1cnc[nH]1)NC(=O)CC(c1ccc(F)c(F)c1)c1ncc[nH]1 (stereo not drawn),97.7,–,–,–,–,–
NC(=NCCCc1cnc[nH]1)NC(=O)CC(c1ccc(Cl)cc1)c1ccc(Cl)cc1,309,–,–,–,–,–
NC(=NCCCc1cnc[nH]1)NC(=O)CCC1CCCCC1,61.7,–,–,–,6170,–
Cc1nc[nH]c1CSCC(=O)NC(N)=NCCCc1cnc[nH]1,30.9,–,–,–,4270,–
N=C(NCCCc1c[nH]cn1)NC(=O)CC(c1ccc(F)cc1)c1ccc(F)cc1,204,1400,490,76,–,pD'2 [4]: 5.95

SMILES,EC50 (Histamine H2 receptor [1]) [nM],Kb [2] [nM],Activity [3] [%],Emax [3] [%],Kb (Histamine H1 receptor) [nM],also measured
N=C(NCCCc1c[nH]cn1)NC(=O)C(c1ccccc1)c1ccccc1,–,4000,95,69,–,–
CC(CC(=O)NC(=N)NCCCc1c[nH]cn1)c1nccs1 (stereo not drawn),–,11100,2590,91,–,–
NC(=NCCCc1cnc[nH]1)NC(=O)CC1CCCCC1,100,–,–,–,2450,–
N=C(NCCCc1c[nH]cn1)NC(=O)CC(c1ccc(F)c(F)c1)c1ncc[nH]1 (stereo not drawn),–,6200,1030,100,–,–
CC(CC(=O)NC(=N)NCCCc1c[nH]cn1)C1CCCCC1 (stereo not drawn),–,140,1470,101,–,–
NC(=NCCCc1cnc[nH]1)NC(=O)CC(c1ccccc1)c1ccc(F)c(F)c1 (stereo not drawn),53.7,–,–,–,–,–
N=C(NCCCc1c[nH]cn1)NC(=O)CC1CCCCC1,–,4300,1000,95,–,–
CC(C(=O)NC(N)=NCCCc1cnc[nH]1)C1CCCCC1 (stereo not drawn),138,–,–,–,2340,–
CC(C(=O)NC(=N)NCCCc1c[nH]cn1)C1CCCCC1 (stereo not drawn),–,8800,729,86,–,–
N=C(NCCCc1c[nH]cn1)NC(=O)C1CCCCC1,–,6000,2090,102,–,–
N=C(NCCCc1c[nH]cn1)NC(=O)CCCC1CCCCC1,372,1100,269,89,741,–
N=C(NCCCc1c[nH]cn1)NCCC(c1ccc(F)cc1)c1ccccn1 (stereo not drawn),–,–,10200,100,–,–
CC(CC(=O)NC(=N)NCCCc1c[nH]cn1)c1cccs1 (stereo not drawn),–,2100,2630,99,–,Activity [5]: 1.8%; Activity (Histamine H2 receptor [6]): 1160%; Efficacy (Histamine H2 receptor [6]): 0.97; Activity (Histamine H3 receptor): 1530%; Efficacy (Histamine H3 receptor): 0.29; Activity [7]: 5710%; Efficacy [7]: 1.05
NC(=NCCCc1cnc[nH]1)NC(=O)CC(c1ccc(Br)cc1)c1ccc(Br)cc1,776,–,–,–,–,–
CC(CC(=O)/N=C(\N)NCCCc1c[nH]cn1)c1ccccc1 (stereo not drawn),–,3000,6350,99,–,Activity [5]: 1.3%; Efficacy [5]: 0.35; Activity (Histamine H2 receptor [6]): 1800%; Efficacy (Histamine H2 receptor [6]): 0.87; Activity (Histamine H3 receptor): 1024%; Efficacy (Histamine H3 receptor): 0.24; Activity [7]: 10000%; Efficacy [7]: 1.03
NC(=NCCCc1cnc[nH]1)NC(=O)C(c1ccccc1)c1ccccc1,1050,–,–,–,–,–
N=C(NCCCc1c[nH]cn1)NC(=O)CC(c1ccccc1)c1ccc(F)c(F)c1 (stereo not drawn),–,1200,1850,81,–,pD'2 [4]: 6.06
N=C(NCCCc1c[nH]cn1)NC(=O)CCCCc1ccccc1,468,–,211,86,562,–
N=C(NCCCc1c[nH]cn1)NC(=O)CC(c1ccc(Cl)cc1)c1ccc(Cl)cc1,–,–,320,60,–,–
NC(=NCCCc1cnc[nH]1)NC(=O)CC(c1ccc(F)cc1)c1ccccn1 (stereo not drawn),33.9,–,–,–,3720,–
NC(=NCCCc1cnc[nH]1)NC(=O)Cc1ccccc1,182,–,–,–,575,–
N=C(NCCCc1c[nH]cn1)NC(=O)CC(c1ccc(F)cc1)c1ccccn1 (stereo not drawn),–,5200,2930,100,–,–
N=C(NCCCc1c[nH]cn1)NC(=O)CC(c1ccc(F)c(F)c1)c1nccn1Cc1ccccc1 (stereo not drawn),398,2900,251,54,–,–
